# Screening results deposited in PubChem BioAssay by several laboratories.
# GC-B act: human GC-B receptor activators, primary screen, HEK293 GC-B cells, cGMP TR-FRET, EC30 CNP. Atrial natriuretic peptide receptor 2 (Homo sapiens), P20594. 0% at EC30 CNP, 100% saturating CNP. activation, % at 10 µM. 370,000 tested, 0.11% active;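 active = activation at 10 µM reaching about 35% in either raw or pattern-adjusted values, limit read from the data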
# XiGFP reactiv: activators of inactive X chromosome reactivation, primary screen, imaging, XiGFP fibroblasts, GFP high-content imaging, set 2; 360,000 tested, 0.055% active; AID 743238, 2013; activation, % at 7.58 µM; XiGFP mouse fibroblasts, % GFP-positive cells imaging, 3 d; cells co-treated with 5-aza-dC sensitizer; scaled so ellipticine positive control = 100%;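 active = mean normalized replicate activation at least 10% and every replicate at or above 10%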;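 note: 0% = median of on-plate neutral control wells and 100% = ellipticine 6 µM median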
#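 Schedule: 3 d treatment, 15 min room-temperature fixation; system: 68-5-11 XiGFP fibroblast line; buffer or medium: DMEM plus 5-aza-dC sensitizer; control set: ellipticine 6 µM positive control; compound: one concentration, pinned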
# Vif imaging: HIV Vif self-association inhibitors, primary screen, imaging, HEK293T, single point | HEK293T cells, Vif self-association by quenched fluorescence, 24 h | inhibition, % at 7.49 µM | 340,000 tested, 0.35% active | AID 602346, 2012; in the data active = inhibition above about 50%, passing the limit was not always enough
# CaV13 ICDI inh: Primary screen for inhibitors of IQ motif and Ca2+-dependent inactivation inhibitor domain binding in CACNA1D, Förster resonance energy transfer in living cells, …; AID 743397; inhibition, % at 12.3 µM; HEK cells, CFP/YFP FRET ICDI-IQ, plate reader, 10 min; percent FRET-ratio fall versus neutral wells; 340,000 tested, 0.098% active;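 active = mean replicate inhibition of at least 30% and at least 1% of replicates passing that level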;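 note: 0% = median of the neutral control wells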
# NPR1 activator: GC-A stimulated cGMP production enhancers – HEK293 GC-A cells, cGMP TR-FRET, EC30 ANP, primary screen; Atrial natriuretic peptide receptor 1 (Homo sapiens), P16066; 0% at EC30 ANP, 100% saturating ANP; activation, % at 10 µM; 370,000 tested, 0.14% active; AID 1671463, 2021; in the data active = activation above about 40%
# N-glyco inh: increase of ERlucT glycosylation luciferase signal, primary screen, N-linked glycosylation inhibitor project, D54 ERlucT cells, luminescence, set 2; D54 ERlucT glycosylation luciferase reporter, 24 h; percent of 100 nM tunicamycin response; reporter increase, % at 12.5 µM; 360,000 tested, 0.23% active; AID 588692, 2011;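 active = mean luciferase reporter signal, scaled so untreated is 0 and the glycosylation-blocking control 100, at or above a set limit in every replicate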;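 note: luciferase carries N-glycosylation sites so blocking glycosylation raises the light; 0% = median of neutral control wells and 100% = median of 100 nM tunicamycin wells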
# An asterisk follows results filed as active; x = not tested or not shown; + = active, no number. Hits are enriched below; roughly 0.7% of the tested compounds scored in any of these assays.
SMILES,GC-B act,XiGFP reactiv,Vif imaging,CaV13 ICDI inh,NPR1 activator,N-glyco inh
Clc1cccc(CN2CCN(Cc3nc(CCc4ccccc4)no3)CC2)c1,-2.7,0.0,-2.5,+,-3.0,0.5
O=C(NCCN1CCCC1)c1ccccc1Cl,4.9,0.4,3.9,-3.6,1.6,1.4
CC1=C(/C=C/C(C)=C/C=C/C(C)=C/C(=O)O)C(C)(C)CCC1,1.3,0.0,64.9*,-4.6,3.7,6.4
CC(Sc1nc(N)cc(=O)[nH]1)C(=O)Nc1sc2c(c1C#N)CCCC2 (stereo not drawn),-4.2,0.0,-20.4,-4.8,-4.6,2.4
C[C@@H]1CN([C@@H](C)CO)C(=O)Cc2cc(NC(=O)NC3CCCCC3)ccc2O[C@H]1CN(C)S(=O)(=O)c1ccc(F)cc1,x,1.0,x,x,x,x
O=c1[nH]c(=O)c2nnc(N/N=C/c3ccccc3F)nc2[nH]1,5.6,0.0,7.3,-12.0,1.1,1.0
O=C(CN1CCOCC1)NCC[C@H]1CC[C@H](NC(=O)Nc2ccc(C(F)(F)F)cc2)[C@H](CO)O1,x,0.4,x,x,x,x
COc1ccc(C2C3=C(CCCC3=O)N(CC(=O)O)C3=C2C(=O)CCC3)cc1Cl,-0.1,0.0,1.4,+,3.0,1.1
Cc1nc(S/C(=C/c2ccc(-c3ccc(Cl)cc3)o2)C(=O)O)n[nH]1,-2.1,x,-35.7,x,27.7,1.1
C[C@H](O)Cc1cn(-c2cc3cc(C#Cc4ccsc4)ccc3oc2=O)nn1,0.3,-0.1,x,-9.5,46.8*,-3.3
C[C@H](CO)N1C[C@H](C)[C@@H](CN(C)S(=O)(=O)c2ccc(Cl)cc2)Oc2ccc(NC(=O)CCCCCC(=O)Nc3ccccc3N)cc2CC1=O,x,0.0,x,x,x,x
CN(C)CCCN1C(=O)c2cccc3cccc(c23)C1=O,4.5,0.0,-2.8,-2.1,10.3,115.5*
CCOc1ccc(C(C)=O)cc1COC(=O)c1cc([N+](=O)[O-])ccc1N1CCOCC1,5.0,0.0,71.4*,-5.5,0.8,5.3
COc1cccc(Oc2ccc(C(F)(F)F)cc2NC(=O)CN2C(=O)NC3(CCCC3)C2=O)c1,2.6,-0.7,-3.3,-5.8,-4.0,86.4*
CN1CCc2c(C#N)c(N3CCCCC3)nc(NCc3ccccc3)c2C1,5.5,x,7.9,-8.6,10.8,0.1
COc1cccc(CNC(=O)C[C@H]2C=C[C@@H](NS(=O)(=O)c3ccccc3OC)[C@@H](CO)O2)c1,x,0.3,x,x,x,x
Nc1ccc2c(c1)Cc1cc([N+](=O)[O-])ccc1-2,-5.5,8.2,4.3,-25.3,11.0,10.6
COc1ccc(CN(C)C[C@H]2Oc3ccc(NC(=O)Cn4cnnn4)cc3C(=O)N([C@@H](C)CO)C[C@@H]2C)cc1,x,0.1,x,x,x,x
O=C(Nc1cccc(F)c1)c1cc(S(=O)(=O)N2CCOCC2)ccc1N1CCCC1,x,x,2.5,x,x,28.0*
COc1ccccc1C(=O)Nc1ccc2c(c1)OC[C@H](C)N(C)C[C@H](C)[C@H](OC)CN(C)C2=O,x,-0.3,x,x,x,x
COc1ccc(C2(CNC(=O)c3cc(OC)c(OC)c(OC)c3)CCCC2)cc1OC,-8.9,0.0,24.0,-4.6,-21.4,34.6*
O=C1N[C@H](Cc2ccccc2)COCn2nncc2CC[C@@H]1Cc1ccccc1,x,0.0,x,x,x,x
COc1ccc(-c2nc3ccccc3n2Cc2ccc(C)cc2)cc1,48.4*,x,x,-0.1,63.1*,-5.5
CC(C)C(c1nnnn1CC1CCCO1)N1CCN(C2CCCC2)CC1 (stereo not drawn),2.0,x,57.1*,-2.3,1.3,-3.6
CCN(CC)CCC(=O)Nc1cccc2c1C(=O)c1ccccc1C2=O,-6.5,0.0,x,-26.6,8.3,109.8*
SMILES,GC-B act,XiGFP reactiv,Vif imaging,CaV13 ICDI inh,NPR1 activator,N-glyco inh
C[C@@H]1CN([C@@H](C)CO)C(=O)c2cc(NC(=O)Nc3ccccc3)ccc2O[C@@H]1CN(C)Cc1ccc(C(F)(F)F)cc1,x,-0.2,x,x,x,x
CCCCc1cc(=O)oc2cc(OCc3cc(OC)c(OC)c(OC)c3)c(Cl)cc12,-4.4,x,-3.5,-5.4,-0.6,0.5
O=C(NCCc1ccccc1)C1CCN(C(=O)Nc2ccccc2)CC1,5.7,0.0,-9.6,-6.6,3.1,0.5
C[C@@H]1CN([C@H](C)CO)C(=O)c2c(c3ccccc3n2C)-c2ccccc2CO[C@H]1CN(C)C(=O)Nc1ccccc1C(F)(F)F,x,0.4,x,x,x,x
C=C1C(=O)[C@]23C[C@H]1CC[C@H]2[C@]1(C)CCC[C@@](C)(C(=O)OC)[C@H]1C[C@@H]3O,38.0*,x,x,x,18.7,x
O=[N+]([O-])c1cc(-c2ccc(/C=N\n3cnnc3)o2)cc([N+](=O)[O-])c1,-0.1,0.0,120.5*,-4.2,-3.5,2.2
COc1ccc(C2CC3(O)CC(C#N)(C(=O)N3)C2(C#N)C#N)cc1 (stereo not drawn),-4.7,0.5,-26.8,-2.6,5.4,0.8
COC(=O)c1nn(-c2ccccc2)c(Sc2ccccc2)c1/C=N/O,0.8,x,-0.9,x,20.4,-3.7
Cc1ccc(-n2c(SCC(=O)Nc3cc(C)on3)nc3c([nH]c4ccccc43)c2=O)cc1,1.9,0.1,x,-5.6,78.8*,-0.3
Cc1cccc(-c2ccc([C@@H]3[C@@H](CO)N4CCCCN(S(=O)(=O)c5ccccc5C)C[C@@H]34)cc2)c1,x,0.4,x,x,x,x
CCOc1ccc(S(N)(=O)=O)cc1-c1nc2c(C(C)(C)C)nn(C)c2c(=O)[nH]1,61.5*,0.0,-1.8,-2.4,51.8*,2.9
O=C(Nc1ccc2c(c1)[C@H]1C[C@H](CC(=O)N3CCc4ccccc4C3)O[C@H](CO)[C@H]1O2)NC1CCCC1,x,0.0,x,x,x,x
COc1cc(OC)c2nc(C)c3c(c2c1)N(c1ccc(O)cc1)CC3,-19.1,x,7.0,-5.9,-37.8,27.6*
CN(C)/N=C/c1ccc(Sc2ccc([N+](=O)[O-])cc2[N+](=O)[O-])o1,-3.2,-0.1,2.5,-5.0,4.0,26.7*
CCOC(=O)c1c(NC(C)=O)sc2c(OCCN(CC)CC)c(Br)ccc12,1.8,0.0,-7.8,-4.3,0.5,85.4*
CCOCCCNC(=O)/C(C#N)=C/c1cc(Br)c(O)c(Br)c1,x,x,17.1,x,x,29.8*
O=C(NCC[C@H]1CC[C@H](NC(=O)C2CCCC2)[C@H](CO)O1)c1ccc(F)cc1,x,0.5,x,x,x,x
CCOc1ccc(N=C2NC(=O)S/C2=C\c2ccc(N(C)C)cc2)cc1,-7.3,x,148.2*,-6.3,2.0,-2.0
O=c1[nH]c2ccccc2nc1N1CCOCC1,2.9,x,4.3,-5.6,1.1,0.4
